Drawing on ChEMBL document CHEMBL3758101, “Synthesis and biological evaluation of fluorinated 1,5-diarylpyrrole-3-alkoxyethyl ether derivatives as selective COX-2 inhibitors endowed with anti-inflammatory activity” (Eur J Med Chem, 2016), this text covers Activity and Ratio IC50 for one compound.

Assay [1] has as its system Rattus norvegicus. Nature of the assay: Antihyperalgesic effect in Sprague-Dawley rat model of monosodium iodoacetate-induced osteoarthritis assessed as withdrawal threshold at 3 mg/kg, ip administered 14 days post MIA challenge measured after 60 mins by paw pressure test (reference value: 36.1 +/- 3.5 g). Type of assay: functional. The gist of the method:
(§1)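 Male Sprague–Dawley rats (200–250 g). MIA (2 mg/25 µL) was injected into the left tibiotarsal joint on day 0 under 2% isoflurane; controls received 25 µL saline. On day 14 compound or vehicle was given at time 0. Paw pressure threshold (g) was read with an analgesimeter using a blunt conical probe on the dorsal paw at 30, 60, 90 and 120 min. Mean ± s.e.m., 6 rats.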

Assay [2] relates to Rattus norvegicus. The assay can be described thus: Antiinflammatory activity in Sprague-Dawley rat model of carrageenan-induced paw edema assessed as paw volume at 3 mg/kg, po administered 2 hrs post carrageenan challenge measured after 120 mins by plethysmometry (reference value: 34.5 +/- 4.4 ml). Type of assay: functional. (Carrageenan injected into the paw causes an acute inflammation.)

The test system of assay [3] is Rattus norvegicus. Nature of the assay: Antiinflammatory activity in Sprague-Dawley rat model of carrageenan-induced paw edema assessed as paw volume at 3 mg/kg, po administered 2 hrs post carrageenan challenge measured after 90 mins by plethysmometry (reference value: 37.2 +/- 3.4 ml). The class given is functional.
Assay [4] has as its system Rattus norvegicus. Nature of the assay: Antihyperalgesic effect in Sprague-Dawley rat model of monosodium iodoacetate-induced osteoarthritis assessed as withdrawal threshold at 3 mg/kg, ip administered 14 days post MIA challenge measured after 30 mins by paw pressure test (reference value: 37.8 +/- 3.3 g). Type of assay: functional. Summed up:
as §1

Assay [5] concerns Rattus norvegicus. The assay can be described thus: Antihyperalgesic activity in Sprague-Dawley rat model of carrageenan-induced inflammatory pain assessed as paw pressure threshold at 3 mg/kg, po administered 2 hrs post carrageenan challenge measured after 60 mins by paw pressure test (reference value: 35.4 +/- 3.6 g).
Assay [6] concerns Mus musculus. Nature of the assay: Antinociceptive activity in CD1 albino mouse model of acetic acid-induced visceral pain assessed as number of writhes at 10 mg/kg, po pretreated for 30 mins before acetic acid challenge measured after 5 mins (reference value: 30.5 +/- 1.7). Type of assay: functional.
Assay [7] has as its system Rattus norvegicus. Nature of the assay: Antiinflammatory activity in Sprague-Dawley rat model of carrageenan-induced paw edema assessed as volume of paw edema at 3 mg/kg, po administered 2 hrs post carrageenan challenge measured after 60 mins by plethysmometry (reference value: 2.73 +/- 0.07 ml). Type of assay: functional.
Assay [8] is filed under the species Mus musculus. Nature of the assay: Selectivity ratio of IC50 for mouse COX-1 to IC50 for mouse COX-2. Summed up: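 In J774 cells, the ratio was taken as COX-1 IC50 over COX-2 IC50. COX-1 activity: 15 min compound pretreatment, then 30 min with 15 µM arachidonic acid. COX-2 activity: 24 h LPS (10 µg/mL) induction with compound. PGE2 was measured by RIA in both; IC50 values came from sigmoidal fits of three experiments.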

The subject of assay [9] is Mus musculus. The assay can be described thus: Antinociceptive activity in CD1 albino mouse model of acetic acid-induced visceral pain assessed as number of writhes at 20 mg/kg, po pretreated for 30 mins before acetic acid challenge measured after 5 mins (reference value: 30.5 +/- 1.7). Type of assay: functional.
For assay [10], the system named is Rattus norvegicus. The assay can be described thus: Antiinflammatory activity in Sprague-Dawley rat model of carrageenan-induced paw edema assessed as volume of paw edema at 20 mg/kg, po administered 2 hrs post carrageenan challenge measured after 60 mins by plethysmometry (reference value: 2.73 +/- 0.07 ml). The class given is functional.
Assay [11] has as its system Rattus norvegicus. Nature of the assay: Antihyperalgesic effect in Sprague-Dawley rat model of monosodium iodoacetate-induced osteoarthritis assessed as withdrawal threshold at 10 mg/kg, ip administered 14 days post MIA challenge measured after 90 mins by paw pressure test (reference value: 37.8 +/- 3.1 g). Type of assay: functional. The gist of the method: as §1

Take `Cc1c(CCOCCCF)cc(-c2ccc(S(C)(=O)=O)cc2)n1-c1ccc(F)cc1`: the Activity in the assay with Rattus norvegicus [1] is 45.4 g; with Rattus norvegicus [2] it was 36.2 g; in the assay with Rattus norvegicus [3] it was 44.8 g; in the assay with Rattus norvegicus [4] it was 47.9 g; with Rattus norvegicus [5], 49.2 g; in the assay with Mus musculus [6] it was 11.4. Also, the Activity in the assay with Rattus norvegicus [7] amounted to 2.38 mL; in the assay on Mus musculus [9] it was 10.7; in the assay with Rattus norvegicus [10], 2.06 mL; in the assay on Rattus norvegicus [11] it was 44.3 g. The Ratio IC50 in the assay filed under Mus musculus [8] was more than 14300.
